Published values gathered from unrelated publications.
Protocols differ between the studies behind these lines.
Target: Homeodomain-interacting protein kinase 4 (HIPK4, Homo sapiens, UniProt Q8NE63)
Observed: enzyme activity
Mode: inhibitor
One construct used (Q8NE63 1-616): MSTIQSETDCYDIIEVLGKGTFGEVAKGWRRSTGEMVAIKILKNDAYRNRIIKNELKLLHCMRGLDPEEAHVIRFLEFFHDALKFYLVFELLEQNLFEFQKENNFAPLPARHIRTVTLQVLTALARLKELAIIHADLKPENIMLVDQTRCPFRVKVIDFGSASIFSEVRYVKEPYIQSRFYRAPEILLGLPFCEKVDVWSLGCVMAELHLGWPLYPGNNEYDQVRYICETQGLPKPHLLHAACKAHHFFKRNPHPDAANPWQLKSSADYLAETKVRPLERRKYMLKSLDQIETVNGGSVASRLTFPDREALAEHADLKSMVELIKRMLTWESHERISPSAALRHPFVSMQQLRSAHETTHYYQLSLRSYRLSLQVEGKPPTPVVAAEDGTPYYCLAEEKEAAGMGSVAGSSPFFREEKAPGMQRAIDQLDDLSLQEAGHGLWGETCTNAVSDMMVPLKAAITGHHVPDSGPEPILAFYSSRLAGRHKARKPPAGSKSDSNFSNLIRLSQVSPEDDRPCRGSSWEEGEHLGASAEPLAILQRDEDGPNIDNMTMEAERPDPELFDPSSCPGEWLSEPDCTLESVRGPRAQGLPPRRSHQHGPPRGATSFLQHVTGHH

SMILES | assay | conditions | remaining activity
COc1cc(Cl)c(C(=O)N[C@@H](CN[C@H]2CC[C@@H](N)CC2)Cc2ccc(C#N)cc2)cc1-c1ccc(CN[C@H](C)c2ccc(C)cc2)o1 |  | 1 µM | 90%
Cc1ccc(C(=O)Nc2ccc(CN3CCN(C)CC3)c(C(F)(F)F)c2)cc1C#Cc1cnc2cccnn12 |  | 23.5 nM | 71%
O=C(O)c1ccc2c(c1)nc(Nc1ccccc1)c1ccncc12 | radiometric | 1 µM | -2%
CC(C)(O)[C@H]1CC[C@H](Nc2ccc3ncc(-c4cccc(C(F)(F)F)c4)n3n2)CC1 |  | 1 µM | 23.6%
O=C(O)c1ccc2c(c1)nc(NCc1ccccc1)c1ncncc12 | radiometric | 1 µM | 63%
Cc1sc(C(=O)NC2COC2)cc1-n1cc(NC(=O)Nc2c(F)cccc2Cl)cn1 |  | 10 µM | 98.4%
CC(C)(C)c1nc2c(s1)c1nc(N)ncc1c1ccc(NS(=O)(=O)c3c(F)cccc3F)c(F)c12 | radiometric | 1 µM | 82%
O=C(O)c1ccc2c(c1)nc(NCCc1ccccc1)c1ncncc12 | radiometric | 1 µM | 29%
CC(C)(C)c1nc(-c2cccc(NS(=O)(=O)c3c(F)cccc3F)c2F)c(-c2ccnc(N)n2)s1 | radiometric | 1 µM | 37%
O=C(Nc1cnn(-c2csc(C(=O)NC3COC3)c2)c1)Nc1ccccc1Cl |  | 5 µM | 100%
